{"source": "ChEMBL document CHEMBL5236609", "about": "“Optimization of 1,2,4-Triazole-3-thiones toward Broad-Spectrum Metallo-β-lactamase Inhibitors Showing Potent Synergistic Activity on VIM- and NDM-1-Producing Clinical Isolates” (J Med Chem, 2022)", "note": "Active and inactive are the calls of the source. No cut-off for these calls is given here.", "data": [{"system": "not listed separately", "experiment": "Cytotoxicity against human HeLa cells assessed as LDH release incubated for 24 hrs by membrane integrity assay", "format": "toxicity, cell-based", "conditions": "not given", "summary_of_the_method": "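HeLa cells (20,000/well) exposed to compound up to 250 μM for 24 h at 37 °C, 5% CO2 in DMEM with 10% FBS, 4.5 mg/mL glucose and 2 mM L-glutamine. LDH release expressed as % of Triton X-100 maximum lysis; IC50 is the concentration giving 50% cytotoxicity.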", "units": {"CC50 at 24 h": "nM"}, "values": [{"smiles": "O=C(O)[C@H](CCCn1c(-c2ccccc2)n[nH]c1=S)N(Cc1ccccn1)Cc1c[nH]cn1", "CC50 at 24 h": 175000}]}, {"system": "Bacteria", "experiment": "Competitive inhibition of bacterial VIM-2 (unknown origin) assessed as Zn(II) content by at 48 uM by overnight equilibrium dialysis", "conditions": "not given", "summary_of_the_method": "(§1)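 VIM-2 or NDM-1 (3 μM final) in 50 mM HEPES pH 7.5 mixed with compound at 0–48 μM. Incubated 1 h on ice, then dialysed overnight at 4 °C against 50 mM HEPES pH 7.5. Zn(II) content measured by atomic absorption at 213.86 nm against a zinc standard curve. Each point averages three samples.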", "values": [{"smiles": "O=C(O)[C@H](CCCn1c(-c2ccccc2)n[nH]c1=S)N(Cc1cncs1)Cc1cncs1", "inhibition": "Active"}]}, {"target": "not listed separately", "experiment": "Inhibition of bacterial Metallo-beta-lactamase VIM-1 (unknown origin)", "set-up": "species or system Bacteria", "conditions": "not given", "summary_of_the_method": "(§2)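 Reporter-substrate assay with purified MBL (1–70 nM final) in 50 mM HEPES pH 7.5 at 30 °C. […] Inhibitor 0.5–1000 μM final. Ki derived from the v0/vi vs [I] slope assuming competitive inhibition, or from a Dixon plot. Ki given when inhibition >70%, otherwise % inhibition at 100 μM. Triplicate.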", "units": {"Ki": "nM"}, "values": [{"smiles": "CC(C)(C)OC(=O)N[C@@H](CCCn1c(-c2ccccc2)n[nH]c1=S)C(=O)O", "Ki": 30800}, {"smiles": "O=C(O)CCCCn1c(-c2ccccc2)n[nH]c1=S", "Ki": 13900}]}, {"system": "Klebsiella pneumoniae", "experiment": "Antimicrobial activity against blaVIM-4-producing multidrug-resistant Klebsiella pneumoniae VA-416/02 clinical isolate assessed as meropenem MIC at 32 ug/ml by broth microdilution method (reference value: […] ug/ml)", "format": "functional", "conditions": "dose 32 µg/ml", "summary_of_the_method": "(§3)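 Inoculum was 5×10^4 CFU/well. Each inhibitor was present at a fixed 32 μg/mL, and MICs were also taken without inhibitor.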", "units": {"MIC": "µg/mL"}, "values": [{"smiles": "O=C(O)[C@H](CCCn1c(-c2ccccc2)n[nH]c1=S)N(Cc1ccccn1)Cc1c[nH]cn1", "MIC": 0.03}, {"smiles": "O=C(O)[C@H](CCCn1c(-c2ccccc2)n[nH]c1=S)N(Cc1cncs1)Cc1cncs1", "MIC": 1}]}, {"target": "not listed separately", "experiment": "Inhibition of bacterial Metallo-beta-lactamase VIM-2 (unknown origin)", "set-up": "species or system Bacteria", "conditions": "not given", "summary_of_the_method": "as §2", "units": {"Ki": "nM"}, "values": [{"smiles": "CC(C)(C)OC(=O)N[C@@H](CCCn1c(-c2ccccc2)n[nH]c1=S)C(=O)O", "Ki": 1950}, {"smiles": "O=C(O)CCCCn1c(-c2ccccc2)n[nH]c1=S", "Ki": 2810}]}, {"system": "not listed separately", "experiment": "Inhibition of bacterial VIM-2 (unknown origin) expressed in Escherichia coli EXPRESS BL21(DE3) assessed as inhibition constant by measuring rate of substrate hydrolysis by UV-visible spectrophotometry", "set-up": "species or system Bacteria", "conditions": "not given", "summary_of_the_method": "as §2", "units": {"Ki": "nM"}, "values": [{"smiles": "O=C(O)[C@H](CCCn1c(-c2ccccc2)n[nH]c1=S)N(Cc1ccccn1)Cc1c[nH]cn1", "Ki": 640}, {"smiles": "O=C(O)[C@H](CCCn1c(-c2ccccc2)n[nH]c1=S)N(Cc1cncs1)Cc1cncs1", "Ki": 100}]}, {"system": "Bacteria", "experiment": "Inhibition of bacterial NDM-1 (unknown origin) assessed as ternary complex formation using 10 uM enzyme concentration at 50 uM by native MS analysis", "conditions": "not given", "summary_of_the_method": "(§4)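 Purified VIM-2 or NDM-1 was given 2 mM TCEP and 2 equiv ZnCl2, incubated 1 h, and dialysed overnight into 100 mM ammonium acetate pH 7.5. Enzyme at 10 μM was then incubated 5 min with 50 μM compound. Positive-mode nanoESI on an Orbitrap, scanning m/z 1000–4000. Species assigned from deconvoluted masses.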", "values": [{"smiles": "O=C(O)[C@H](CCCn1c(-c2ccccc2)n[nH]c1=S)N(Cc1cncs1)Cc1cncs1", "inhibition": "Active"}]}, {"system": "not listed separately", "experiment": "Inhibition of bacterial NDM-1 (unknown origin) expressed in Escherichia coli EXPRESS BL21(DE3) assessed as inhibition constant by measuring rate of substrate hydrolysis by UV-visible spectrophotometry", "set-up": "species or system Bacteria", "conditions": "not given", "summary_of_the_method": "as §2", "units": {"Ki": "nM"}, "values": [{"smiles": "O=C(O)[C@H](CCCn1c(-c2ccccc2)n[nH]c1=S)N(Cc1ccccn1)Cc1c[nH]cn1", "Ki": 380}, {"smiles": "O=C(O)[C@H](CCCn1c(-c2ccccc2)n[nH]c1=S)N(Cc1cncs1)Cc1cncs1", "Ki": 28000}]}, {"system": "not listed separately", "experiment": "Inhibition of bacterial VIM-1 (unknown origin) expressed in Escherichia coli EXPRESS BL21(DE3) assessed as inhibition constant by measuring rate of substrate hydrolysis by UV-visible spectrophotometry", "set-up": "species or system Bacteria", "conditions": "not given", "summary_of_the_method": "as §2", "units": {"Ki": "nM"}, "values": [{"smiles": "O=C(O)[C@H](CCCn1c(-c2ccccc2)n[nH]c1=S)N(Cc1ccccn1)Cc1c[nH]cn1", "Ki": 950}, {"smiles": "O=C(O)[C@H](CCCn1c(-c2ccccc2)n[nH]c1=S)N(Cc1cncs1)Cc1cncs1", "Ki": 300}]}, {"system": "Bacteria", "experiment": "Inhibition of bacterial Metallo-beta-lactamase NDM-1 (unknown origin) at 100 uM relative to control", "conditions": "not given", "summary_of_the_method": "as §2", "units": {"inhibition": "%"}, "values": [{"smiles": "CC(C)(C)OC(=O)N[C@@H](CCCn1c(-c2ccccc2)n[nH]c1=S)C(=O)O", "inhibition": 35}]}, {"system": "not listed separately", "experiment": "Inhibition of bacterial Metallo-beta-lactamase NDM-1 (unknown origin)", "set-up": "species or system Bacteria", "conditions": "not given", "summary_of_the_method": "as §2", "values": [{"smiles": "O=C(O)CCCCn1c(-c2ccccc2)n[nH]c1=S", "Ki": "Not Active"}]}, {"system": "Escherichia coli", "experiment": "Antimicrobial activity against blaNDM-1-producing multidrug-resistant Escherichia coli SI-004 clinical isolate assessed as meropenem MIC at 32 ug/ml by broth microdilution method (reference value: 64 ug/ml)", "conditions": "not given", "units": {"MIC": "µg/mL"}, "values": [{"smiles": "O=C(O)[C@H](CCCn1c(-c2ccccc2)n[nH]c1=S)N(Cc1ccccn1)Cc1c[nH]cn1", "MIC": 0.06}, {"smiles": "O=C(O)[C@H](CCCn1c(-c2ccccc2)n[nH]c1=S)N(Cc1cncs1)Cc1cncs1", "MIC": 32}]}, {"system": "Bacteria", "experiment": "Competitive inhibition of bacterial NDM-1 (unknown origin) assessed as Zn(II) content at 48 uM by overnight equilibrium dialysis", "conditions": "not given", "summary_of_the_method": "as §1", "values": [{"smiles": "O=C(O)[C@H](CCCn1c(-c2ccccc2)n[nH]c1=S)N(Cc1cncs1)Cc1cncs1", "inhibition": "Active"}]}, {"target": "not listed separately", "experiment": "Inhibition of bacterial Metallo-beta-lactamase VIM-4 (unknown origin)", "set-up": "species or system Bacteria", "conditions": "not given", "summary_of_the_method": "as §2", "units": {"Ki": "nM"}, "values": [{"smiles": "CC(C)(C)OC(=O)N[C@@H](CCCn1c(-c2ccccc2)n[nH]c1=S)C(=O)O", "Ki": 1510}, {"smiles": "O=C(O)CCCCn1c(-c2ccccc2)n[nH]c1=S", "Ki": 1130}]}, {"system": "Bacteria", "experiment": "Inhibition of bacterial Metallo-beta-lactamase VIM-1 (unknown origin) at 100 uM relative to control", "conditions": "not given", "summary_of_the_method": "as §2", "units": {"inhibition": "%"}, "values": [{"smiles": "O=C(O)CCCCn1c(-c2ccccc2)n[nH]c1=S", "inhibition": 57}]}, {"system": "Klebsiella pneumoniae", "experiment": "Antimicrobial activity against blaVIM-1-producing multidrug-resistant Klebsiella pneumoniae K47-25 clinical isolate assessed as meropenem MIC at 32 ug/ml by broth microdilution method (reference value: […] ug/ml)", "format": "functional", "conditions": "dose 32 µg/ml", "summary_of_the_method": "as §3", "units": {"MIC": "µg/mL"}, "values": [{"smiles": "O=C(O)[C@H](CCCn1c(-c2ccccc2)n[nH]c1=S)N(Cc1ccccn1)Cc1c[nH]cn1", "MIC": 0.06}, {"smiles": "O=C(O)[C@H](CCCn1c(-c2ccccc2)n[nH]c1=S)N(Cc1cncs1)Cc1cncs1", "MIC": 1}]}, {"system": "not listed separately", "experiment": "Inhibition of bacterial VIM-4 (unknown origin) expressed in Escherichia coli EXPRESS BL21(DE3) assessed as inhibition constant by measuring rate of substrate hydrolysis by UV-visible spectrophotometry", "set-up": "species or system Bacteria", "conditions": "not given", "summary_of_the_method": "as §2", "units": {"Ki": "nM"}, "values": [{"smiles": "O=C(O)[C@H](CCCn1c(-c2ccccc2)n[nH]c1=S)N(Cc1ccccn1)Cc1c[nH]cn1", "Ki": 560}, {"smiles": "O=C(O)[C@H](CCCn1c(-c2ccccc2)n[nH]c1=S)N(Cc1cncs1)Cc1cncs1", "Ki": 140}]}, {"system": "Pseudomonas aeruginosa", "experiment": "Antimicrobial activity against blaVIM-2-producing multidrug-resistant Pseudomonas aeruginosa VA-182/00 clinical isolate assessed as meropenem MIC at 32 ug/ml by broth microdilution method (reference value: 128 ug/ml)", "format": "functional", "conditions": "dose 32 µg/ml", "summary_of_the_method": "as §3", "units": {"MIC": "µg/mL"}, "values": [{"smiles": "O=C(O)[C@H](CCCn1c(-c2ccccc2)n[nH]c1=S)N(Cc1ccccn1)Cc1c[nH]cn1", "MIC": 8}, {"smiles": "O=C(O)[C@H](CCCn1c(-c2ccccc2)n[nH]c1=S)N(Cc1cncs1)Cc1cncs1", "MIC": 128}]}, {"system": "Bacteria", "experiment": "Inhibition of bacterial VIM-2 (unknown origin) assessed as ternary complex formation using 10 uM enzyme concentration at 50 uM by native MS analysis", "conditions": "not given", "summary_of_the_method": "as §4", "values": [{"smiles": "O=C(O)[C@H](CCCn1c(-c2ccccc2)n[nH]c1=S)N(Cc1cncs1)Cc1cncs1", "inhibition": "Active"}]}, {"system": "not listed separately", "experiment": "Inhibition of bacterial Metallo-beta-lactamase IMP-1 (unknown origin)", "set-up": "species or system Bacteria", "conditions": "not given", "summary_of_the_method": "as §2", "values": [{"smiles": "CC(C)(C)OC(=O)N[C@@H](CCCn1c(-c2ccccc2)n[nH]c1=S)C(=O)O", "Ki": "Not Active"}, {"smiles": "O=C(O)CCCCn1c(-c2ccccc2)n[nH]c1=S", "Ki": "Not Active"}]}, {"system": "Bacteria", "experiment": "Inhibition of bacterial IMP-1 (unknown origin) expressed in Escherichia coli EXPRESS BL21(DE3) assessed as inhibition constant by measuring rate of substrate hydrolysis at 100 uM by UV-visible spectrophotometry relative to control", "conditions": "not given", "summary_of_the_method": "as §2", "units": {"inhibition": "%"}, "values": [{"smiles": "O=C(O)[C@H](CCCn1c(-c2ccccc2)n[nH]c1=S)N(Cc1ccccn1)Cc1c[nH]cn1", "inhibition": "< 30"}, {"smiles": "O=C(O)[C@H](CCCn1c(-c2ccccc2)n[nH]c1=S)N(Cc1cncs1)Cc1cncs1", "inhibition": "< 30"}]}]}
